{"source": "ChEMBL document CHEMBL1828618", "about": "“Synthesis and biological activity of novel tiliroside derivants” (Eur J Med Chem, 2011)", "data": [{"biological_target": "not listed separately", "assay": "Inhibition of dephosphorylated glycogen phosphorylase", "details": "not given", "units": {"IC50": "µM"}, "values": [{"smiles": "O=c1cc(-c2ccc(O)c(O)c2)oc2cc(O)c(O)c(O)c12", "note": "[6-HYDROXYLUTEOLIN]", "IC50": 11.6}, {"smiles": "O=c1c(O)c(-c2ccc(O)c(O)c2)oc2cc(O)c(O)c(O)c12", "note": "[QUERCETAGETIN]", "IC50": 9.7}, {"smiles": "O=c1cc(-c2ccc(O)c(O)c2)oc2c(O)c(O)cc(O)c12", "note": "[HYPOLAETIN]", "IC50": 15.7}]}, {"tested_on": "HepG2", "assay": "Induction of ACC phosphorylation in human HepG2 cells after 2 hrs by Western blot analysis", "assay_type": "cell-based", "details": "not given", "summary_of_the_method": "(§1)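 HepG2 in 12-well plates exposed to increasing doses for 2 h. Lysed on ice in RIPA buffer (pH 7.2) with phosphatase and protease inhibitors. Run on 7.5% SDS-PAGE and blotted to PVDF. Blocked 1 h in 5% BSA, primary antibodies overnight at 4 °C, secondary 1 h at room temperature. Chemiluminescent detection. Means ± SE of 3 independent experiments.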", "values": [{"smiles": "N#Cc1ccc(/C=C/C(=O)COc2c(-c3ccc(O)cc3)oc3cc(O)cc(O)c3c2=O)cc1", "Activity": "Dose-dependent effect"}]}, {"tested_on": "HepG2", "assay": "Increase in glucose consumption in insulin-resistant human HepG2 cells after 24 hrs", "assay_type": "functional, cell-based", "details": "HepG2, 24 h", "summary_of_the_method": "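HepG2 grown in high-glucose DMEM with 10% FBS, then plated 24 h. Made insulin-resistant with 10^-7 M insulin for 36 h in serum-free, phenol red-free high-glucose DMEM. Washed, then exposed to test agents at several concentrations for 24 h. Medium glucose measured by kit. Consumption gain expressed as % over the insulin-resistant model group. EC50 derived.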", "units": {"EC50": "µM"}, "values": [{"smiles": "COc1cc(/C=C/C(=O)COc2c(-c3ccc(O)cc3)oc3cc(O)cc(O)c3c2=O)ccc1OCc1ccccc1", "EC50": "> 20"}, {"smiles": "N#Cc1ccc(/C=C/C(=O)COc2c(-c3ccc(O)cc3)oc3cc(O)cc(O)c3c2=O)cc1", "EC50": 0.003}, {"smiles": "O=C(/C=C/c1ccc(O)c(Cl)c1)COc1c(-c2ccc(O)cc2)oc2cc(O)cc(O)c2c1=O", "EC50": 3.56}, {"smiles": "CN(C)C(=N)NC(=N)N", "note": "[METFORMIN]", "EC50": 0.27}, {"smiles": "O=C(/C=C/c1ccc(O)cc1)OC[C@H]1O[C@@H](Oc2c(-c3ccc(O)cc3)oc3cc(O)cc(O)c3c2=O)[C@H](O)[C@@H](O)[C@@H]1O", "note": "[TILIROSIDE]", "EC50": 0.155}, {"smiles": "COc1ccc(/C=C/C(=O)COc2c(-c3ccc(O)cc3)oc3cc(O)cc(O)c3c2=O)cc1", "EC50": 0.149}, {"smiles": "O=C(/C=C/c1ccc(Cl)c(Cl)c1)COc1c(-c2ccc(O)cc2)oc2cc(O)cc(O)c2c1=O", "EC50": 2.59}, {"smiles": "CCOc1ccc(/C=C/C(=O)COc2c(-c3ccc(O)cc3)oc3cc(O)cc(O)c3c2=O)cc1", "EC50": 0.042}, {"smiles": "COc1cc(/C=C/C(=O)COc2c(-c3ccc(O)cc3)oc3cc(O)cc(O)c3c2=O)ccc1O", "EC50": 6.19}, {"smiles": "CCCCCCCCOc1ccc(/C=C/C(=O)COc2c(-c3ccc(O)cc3)oc3cc(O)cc(O)c3c2=O)cc1", "EC50": "> 20"}, {"smiles": "CC(C)c1ccc(/C=C/C(=O)COc2c(-c3ccc(O)cc3)oc3cc(O)cc(O)c3c2=O)cc1", "EC50": 0.015}, {"smiles": "O=C(/C=C/c1ccccc1)COc1c(-c2ccc(O)cc2)oc2cc(O)cc(O)c2c1=O", "EC50": 0.473}, {"smiles": "O=C(/C=C/c1ccc(Cl)cc1)COc1c(-c2ccc(O)cc2)oc2cc(O)cc(O)c2c1=O", "EC50": 1.07}, {"smiles": "CCCCCCOc1ccc(/C=C/C(=O)COc2c(-c3ccc(O)cc3)oc3cc(O)cc(O)c3c2=O)cc1", "EC50": "> 20"}, {"smiles": "COc1ccc(/C=C/C(=O)COc2c(-c3ccc(O)cc3)oc3cc(O)cc(O)c3c2=O)cc1Br", "EC50": "> 20"}, {"smiles": "COc1ccc(/C=C/C(=O)COc2c(-c3ccc(O)cc3)oc3cc(O)cc(O)c3c2=O)cc1O", "EC50": 5.07}, {"smiles": "O=C(/C=C/c1ccc(OCc2ccccc2)cc1)COc1c(-c2ccc(O)cc2)oc2cc(O)cc(O)c2c1=O", "EC50": 0.658}, {"smiles": "CSc1ccc(/C=C/C(=O)COc2c(-c3ccc(O)cc3)oc3cc(O)cc(O)c3c2=O)cc1", "EC50": "> 20"}, {"smiles": "O=C(/C=C/c1ccc(C(F)(F)F)cc1)COc1c(-c2ccc(O)cc2)oc2cc(O)cc(O)c2c1=O", "EC50": "> 20"}, {"smiles": "O=C(/C=C/c1ccc(F)cc1)COc1c(-c2ccc(O)cc2)oc2cc(O)cc(O)c2c1=O", "EC50": 0.669}, {"smiles": "CCCCOc1ccc(/C=C/C(=O)COc2c(-c3ccc(O)cc3)oc3cc(O)cc(O)c3c2=O)cc1", "EC50": "> 20"}, {"smiles": "Cc1ccc(/C=C/C(=O)COc2c(-c3ccc(O)cc3)oc3cc(O)cc(O)c3c2=O)cc1", "EC50": 0.01}, {"smiles": "O=C(/C=C/c1ccc(O)cc1)COc1c(-c2ccc(O)cc2)oc2cc(O)cc(O)c2c1=O", "EC50": 0.368}, {"smiles": "O=C(/C=C/c1ccc(Br)cc1)COc1c(-c2ccc(O)cc2)oc2cc(O)cc(O)c2c1=O", "EC50": 0.393}, {"smiles": "CC(C)(C)c1ccc(/C=C/C(=O)COc2c(-c3ccc(O)cc3)oc3cc(O)cc(O)c3c2=O)cc1", "EC50": 0.013}]}, {"biological_target": "AMP-activated protein kinase, AMPK (Homo sapiens) (UniProt P54646+O43741+P54619+Q9UGJ0+Q9Y478+Q13131+Q9UGI9)", "assay": "Induction of AMPK phosphorylation in human HepG2 cells after 2 hrs by Western blot analysis", "assay_type": "cell-based", "details": "not given", "summary_of_the_method": "as §1", "values": [{"smiles": "N#Cc1ccc(/C=C/C(=O)COc2c(-c3ccc(O)cc3)oc3cc(O)cc(O)c3c2=O)cc1", "Activity": "Dose-dependent effect"}]}]}
